From ChEMBL document CHEMBL1124490, “Hybrid molecules: growth inhibition of Leishmania donovani promastigotes by thiosemicarbazones of 3-carboxy-beta-carbolines” (J Med Chem, 1989)

Experiments:
Type in all cases: functional
[1] = Concentration of compound provoking 50% inhibition on growth of Leishmania donovani promastigotes; conditions: read-out: I50
Method in brief: (§1)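 L. donovani LRC L-52 promastigotes were grown at 26 °C in 45% DMEM plus 45% RPMI 1640 (25 mM HEPES, pH 7.4) with 10% heat-inactivated FCS and antibiotics. Compound was added one day after seeding. Cells were counted by hemacytometer 3 days later, in duplicate flasks at two dilutions each, against untreated cultures. IC50 is the mean of five independent experiments.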

Leishmania donovani [2] = assay: Concentration of compound provoking >99% irreversible after removal of drugs from culture medium inhibition on growth of Leishmania donovani promastigotes
Method in brief: (§2)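 Strain LRC L-52 promastigotes were exposed to compound for 3 days at 26 °C in DMEM/RPMI 1640 (HEPES, pH 7.4) with 10% heat-inactivated FCS. Cells were then centrifuged, washed free of drug and resuspended in fresh medium. They were counted by hemacytometer after 3 more days. The value is the concentration giving >99% irreversible growth inhibition.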

Leishmania donovani [3] = assay: Percent inhibition on the biosynthesis of DNA of promastigotes of Leishmania donovani at 37 uM concentration
Method in brief: (§3)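 Promastigotes (5 x 10^6 cells/mL) were incubated with or without compound for 4 h, then pulsed for 1 h with a labelled precursor: [methyl-3H]thymidine 2.5 µCi/mL for DNA, [5-3H]uridine 2.5 µCi/mL for RNA, or [4,5-3H]leucine 5 µCi/mL for protein. Cells were washed in cold PBS and fractionated with TCA (cold-soluble pool, hot-soluble nucleic acid, insoluble protein). Protein was measured by Lowry.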

Leishmania donovani [4] = assay: Percent inhibition on the biosynthesis of RNA of promastigotes of Leishmania donovani at 3.7 uM concentration; method in brief: as §3
Leishmania donovani [5] = assay: Percent inhibition on the biosynthesis of RNA of promastigotes of Leishmania donovani at 37 uM concentration; method in brief: as §3
Leishmania donovani [6] = assay: Percent inhibition on the biosynthesis of proteins of promastigotes of Leishmania donovani at 3.7 uM concentration; method in brief: as §3
Leishmania donovani [7] = assay: Percent inhibition on the biosynthesis of proteins of promastigotes of Leishmania donovani at 37 uM concentration; method in brief: as §3
Leishmania donovani [8] = assay: Percent inhibition on the growth of the promastigotes of Leishmania donovani at 3.7 uM concentration
Leishmania donovani [9] = assay: Percent inhibition on the biosynthesis of DNA of promastigotes of Leishmania donovani at 3.7 uM concentration; method in brief: as §3
Leishmania donovani [10] = assay: Percent inhibition on the growth of the promastigotes of Leishmania donovani at 37 uM concentration
Leishmania donovani [11] = assay: Percent inhibition on the biosynthesis of DNA of promastigotes of Leishmania donovani at 5.25 uM concentration; method in brief: as §3
Leishmania donovani [12] = assay: Percent inhibition on the biosynthesis of RNA of promastigotes of Leishmania donovani at 17.5 uM concentration; method in brief: as §3
Leishmania donovani [13] = assay: Percent inhibition on the biosynthesis of RNA of promastigotes of Leishmania donovani at 3.5 uM concentration; method in brief: as §3
Leishmania donovani [14] = assay: Percent inhibition on the biosynthesis of RNA of promastigotes of Leishmania donovani at 5.25 uM concentration; method in brief: as §3
Leishmania donovani [15] = assay: Percent inhibition on the biosynthesis of proteins of promastigotes of Leishmania donovani at 17.5 uM concentration; method in brief: as §3
Leishmania donovani [16] = assay: Percent inhibition on the biosynthesis of proteins of promastigotes of Leishmania donovani at 3.5 uM concentration; method in brief: as §3
Leishmania donovani [17] = assay: Percent inhibition on the biosynthesis of proteins of promastigotes of Leishmania donovani at 5.25 uM concentration; method in brief: as §3
Leishmania donovani [18] = assay: Percent inhibition on the growth of the promastigotes of Leishmania donovani at 17.5 uM concentration
Leishmania donovani [19] = assay: Percent inhibition on the growth of the promastigotes of Leishmania donovani at 3.5 uM concentration
Leishmania donovani [20] = assay: Percent inhibition on the biosynthesis of DNA of promastigotes of Leishmania donovani at 3.5 uM concentration; method in brief: as §3
Leishmania donovani [21] = assay: Percent inhibition on the biosynthesis of DNA of promastigotes of Leishmania donovani at 17.5 uM concentration; method in brief: as §3
Leishmania donovani [22] = assay: Percent inhibition on the biosynthesis of DNA of promastigotes of Leishmania donovani at 53 uM concentration; method in brief: as §3
Leishmania donovani [23] = assay: Percent inhibition on the biosynthesis of RNA of promastigotes of Leishmania donovani at 26.6 uM concentration; method in brief: as §3
Leishmania donovani [24] = assay: Percent inhibition on the biosynthesis of RNA of promastigotes of Leishmania donovani at 53 uM concentration; method in brief: as §3
Leishmania donovani [25] = assay: Percent inhibition on the biosynthesis of proteins of promastigotes of Leishmania donovani at 26.6 uM concentration; method in brief: as §3
Leishmania donovani [26] = assay: Percent inhibition on the growth of the promastigotes of Leishmania donovani at 26.6 uM concentration
Leishmania donovani [27] = assay: Percent inhibition on the growth of the promastigotes of Leishmania donovani at 53 uM concentration
Leishmania donovani [28] = assay: Concentration of compound provoking >99% irreversible after removal of drugs from culture medium inhibition on growth of Leishmania donovani promastigotes multiplication; method in brief: as §2
Leishmania donovani [29] = assay: Percent inhibition on the biosynthesis of DNA of promastigotes of Leishmania donovani at 26.6 uM concentration; method in brief: as §3
[30] = Concentration of compound provoking 50% inhibition on growth of Leishmania donovani promastigotes multiplication; conditions: read-out: I50; method in brief: as §1
Leishmania donovani [31] = assay: Percent inhibition on the biosynthesis of proteins of promastigotes of Leishmania donovani at 53 uM concentration; method in brief: as §3

Question: For `CCOC(=O)c1cc2cc(/C=N/N=C(/N)S)[nH]cc-2n1`, which IC50 [1] is on record?
Answer: The IC50 was > 50 µM.

Question: What about the concentration for >99% irreversible growth inhibition (Leishmania donovani [2]) of the same molecule?
Answer: The concentration for >99% irreversible growth inhibition was > 75 µM.

Question: What does the source list for `N/C(S)=N/N=C/c1cc2c3ccccc3nc-2c[nH]1`?
Answer: inhibition (Leishmania donovani [3]): 99.7%; inhibition (Leishmania donovani [4]): 34%; inhibition (Leishmania donovani [5]): 96%; inhibition (Leishmania donovani [6]): 7%; inhibition (Leishmania donovani [7]): 81%; inhibition (Leishmania donovani [8]): 37%; inhibition (Leishmania donovani [9]): 89%; IC50 [1]: 5 µM; concentration for >99% irreversible growth inhibition (Leishmania donovani [2]): 40 µM; inhibition (Leishmania donovani [10]): 90%

Question: For `C/C(=N\N=C(\N)S)c1cc2c3ccccc3nc-2c[nH]1`, which inhibition (Leishmania donovani [11]) is on record?
Answer: Its inhibition is 0.5%.

Question: What about the inhibition (Leishmania donovani [12]) of the same molecule?
Answer: Its inhibition is 98.7%.

Question: What about the inhibition (Leishmania donovani [13]) of the same molecule?
Answer: Its inhibition is 36%.

Question: And the inhibition (Leishmania donovani [14])?
Answer: Its inhibition is 52%.

Question: What about the inhibition (Leishmania donovani [15]) of the same molecule?
Answer: The inhibition was 95%.

Question: What about the inhibition (Leishmania donovani [16]) of the same molecule?
Answer: Its inhibition is 25%.

Question: What about the inhibition (Leishmania donovani [17]) of the same molecule?
Answer: Its inhibition is 36%.

Question: And the inhibition (Leishmania donovani [18])?
Answer: The inhibition was 100%.

Question: And the inhibition (Leishmania donovani [19])?
Answer: The inhibition was 68%.

Question: What about the inhibition (Leishmania donovani [20]) of the same molecule?
Answer: The inhibition was 0%.

Question: What about the IC50 [1] of the same molecule?
Answer: Its IC50 is 2.5 µM.

Question: And the concentration for >99% irreversible growth inhibition (Leishmania donovani [2])?
Answer: Its concentration for >99% irreversible growth inhibition is 17.5 µM.

Question: What about the inhibition (Leishmania donovani [21]) of the same molecule?
Answer: Its inhibition is 99.6%.

Question: Which results are given for `N=C(N)c1ccc(OCCCCCOc2ccc(C(=N)N)cc2)cc1` [PENTAMIDINE]?
Answer: IC50 [1]: 0.56 µM; concentration for >99% irreversible growth inhibition (Leishmania donovani [2]): 1.1 µM

Question: Which IC50 [1] does the source give for `COC(=O)c1cc2c(cn1)[nH]c1ccccc12` [BETA-CCM] here?
Answer: Its IC50 is > 50 µM.

Question: Which inhibition (Leishmania donovani [22]) does the source give for `N/C(S)=N/N=C/c1ccccn1` here?
Answer: Its inhibition is 95%.

Question: What about the inhibition (Leishmania donovani [23]) of the same molecule?
Answer: The inhibition was 50%.

Question: And the inhibition (Leishmania donovani [24])?
Answer: The inhibition was 53%.

Question: What about the inhibition (Leishmania donovani [25]) of the same molecule?
Answer: The inhibition was 20%.

Question: And the inhibition (Leishmania donovani [26])?
Answer: Its inhibition is 56%.

Question: What about the inhibition (Leishmania donovani [27]) of the same molecule?
Answer: Its inhibition is 78%.

Question: And the Imax (Leishmania donovani [28])?
Answer: The Imax was 67 µM.

Question: What about the inhibition (Leishmania donovani [29]) of the same molecule?
Answer: The inhibition was 90%.

Question: And the IC50 [30]?
Answer: Its IC50 is 29 µM.

Question: And the inhibition (Leishmania donovani [31])?
Answer: The inhibition was 17%.
